Experimental data: ChEMBL document CHEMBL1123287, “7-Aroyl-2,3-dihydrobenzo[b]furan-3-carboxylic acids and 7-benzoyl-2,3-dihydrobenzo[b]thiophene-3-carboxylic acids as analgesic agents” (1986)
Values after ≈ are worked out from the molar mass of the structure shown.

Columns and labels:
[1] = molecular target: T1, Prostaglandin E synthase (Bos taurus) (UniProt Q95L14); assay: Ability to inhibit prostaglandin synthetase ([3H]PGE2 synthesis) from [3H]arachidonic acid in bovine seminal vesicles
T1 sequence (whole entry): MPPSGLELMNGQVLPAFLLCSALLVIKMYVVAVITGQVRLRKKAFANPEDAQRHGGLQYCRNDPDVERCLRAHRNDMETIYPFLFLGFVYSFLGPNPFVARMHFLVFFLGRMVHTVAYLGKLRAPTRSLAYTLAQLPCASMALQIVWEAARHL
Outline: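 Formation of [³H]-PGE₂ was measured at no fewer than four compound concentrations, each run in duplicate. ID₅₀, the dose expected to give 50% inhibition of prostaglandin synthesis, was read from dose-response lines.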

[2] = organism: Mus musculus; assay: Analgesic activity tested by phenylquinone induced writhing test in mice; assay type: functional
[3] = test system: Mus musculus; assay: Compound was tested orally for its ability to induce gastric lesions in fasted mice (8-animals per group); assay type: functional; conditions: Stomach, po
Outline: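 Male mice (eight per group) fasted overnight, then dosed orally. Killed 4 h later; stomachs removed, stretched and examined for bleeding mucosal erosions. ED50 is the dose expected to cause observable mucosal damage in 50% of animals, calculated from dose-response lines.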

O=C(c1ccccc1)c1cccc2c1OCC2C(=O)O (stereo not given)
ID50 [1]: 0.7 µg/mL (≈ 2.61 µM)
ED50 [2]: 2.8 mg/kg

Cc1cc(CC(=O)O)n(C)c1C(=O)c1ccc(Cl)cc1 [ZOMEPIRAC]
ED50 [3]: 8 mg/kg
ID50 [1]: 0.6 µg/mL (≈ 2.06 µM)
ED50 [2]: 0.6 mg/kg

O=C(c1ccccc1)c1cc(Cl)cc2c1SCC2C(=O)O (stereo not given)
ED50 [3]: 23 mg/kg
ID50 [1]: 0.8 µg/mL (≈ 2.51 µM)
ED50 [2]: 0.8 mg/kg

COC(=O)C1COc2c(C(=O)c3ccccc3)cc(Cl)cc21 (stereo not given)
ED50 [2]: 13 mg/kg

O=C(c1ccccc1)c1cc(Br)cc2c1OCC2C(=O)O (stereo not given)
ED50 [2]: > 5 mg/kg

O=C(c1ccc(Cl)cc1)c1cc(Cl)cc2c1OCC2C(=O)O (stereo not given)
ED50 [2]: > 4 mg/kg

O=C(c1cccs1)c1cc(Cl)cc2c1OCC2C(=O)O (stereo not given)
ED50 [2]: > 4 mg/kg

O=C(c1ccccc1)c1cc(Cl)cc2c1OCC2C(=O)O (stereo not given)
ED50 [3]: 150 mg/kg
ID50 [1]: 0.25 µg/mL (≈ 0.826 µM)
ED50 [2]: 0.8 mg/kg

O=C(c1ccccc1)c1cc(Cl)cc2c1S(=O)(=O)CC2C(=O)O (stereo not given)
ID50 [1]: > 50 µg/mL
ED50 [2]: > 5 mg/kg

O=C(c1ccccc1)c1cc(Br)cc2c1SCC2C(=O)O (stereo not given)
ID50 [1]: 1.4 µg/mL (≈ 3.85 µM)
ED50 [2]: 1.3 mg/kg

O=C(c1ccccc1)c1cccc2c1COC2C(=O)O (stereo not given)
ID50 [1]: 5 µg/mL (≈ 18.6 µM)
ED50 [2]: > 16 mg/kg

O=C(c1ccccc1)c1cc(F)cc2c1OCC2C(=O)O (stereo not given)
ED50 [2]: 2.9 mg/kg

Cc1cc(C(=O)c2ccccc2)c2c(c1)C(C(=O)O)CO2 (stereo not given)
ID50 [1]: 2 µg/mL (≈ 7.08 µM)
ED50 [2]: 1.9 mg/kg

O=C(c1ccccc1)c1cc(Cl)cc2c1[S+]([O-])CC2C(=O)O (stereo not given)
ID50 [1]: > 50 µg/mL
ED50 [2]: > 5 mg/kg

O=C(c1ccccc1)c1ccc2c(c1)C(C(=O)O)CS2 (stereo not given)
ED50 [2]: > 10 mg/kg

O=C(c1ccccc1)c1cccc2c1SCC2C(=O)O (stereo not given)
ED50 [3]: 13 mg/kg
ID50 [1]: 1.2 µg/mL (≈ 4.22 µM)
ED50 [2]: 0.6 mg/kg
